Data from ChEMBL document CHEMBL4138058, “Design and synthesis of novel selective estrogen receptor degradation inducers based on the diphenylheptane skeleton” (Medchemcomm, 2017).

Assays:
Assay type in all cases: cell-based
[1] = target: T1, Estrogen receptor (Homo sapiens) (UniProt P03372); test: Downregulation of ERalpha expression in human MCF7 cells at 1 uM after 6 hrs by Western blot method relative to beta-actin
T1 sequence (whole entry): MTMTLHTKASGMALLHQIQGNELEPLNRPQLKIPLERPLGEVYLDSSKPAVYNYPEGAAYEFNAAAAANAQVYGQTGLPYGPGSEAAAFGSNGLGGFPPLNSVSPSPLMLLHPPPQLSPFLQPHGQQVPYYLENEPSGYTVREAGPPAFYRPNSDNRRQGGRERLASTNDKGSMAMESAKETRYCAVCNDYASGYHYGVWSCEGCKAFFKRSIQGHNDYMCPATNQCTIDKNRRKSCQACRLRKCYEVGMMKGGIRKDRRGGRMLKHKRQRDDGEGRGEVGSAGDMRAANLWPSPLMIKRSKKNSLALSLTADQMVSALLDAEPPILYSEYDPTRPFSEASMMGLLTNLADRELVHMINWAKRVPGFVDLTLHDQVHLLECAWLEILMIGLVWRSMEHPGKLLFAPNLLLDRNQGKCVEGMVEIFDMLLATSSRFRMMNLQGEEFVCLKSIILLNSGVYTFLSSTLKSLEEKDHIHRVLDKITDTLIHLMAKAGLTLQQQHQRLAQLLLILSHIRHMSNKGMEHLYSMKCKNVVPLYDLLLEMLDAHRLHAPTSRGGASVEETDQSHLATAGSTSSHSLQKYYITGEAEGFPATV
Summary of the method: (§1)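 MCF-7 cells kept in DMEM with 10% FBS, kanamycin and 10 μg/mL insulin, then exposed to compounds for 6 h. Lysates made in SDS buffer (0.1 M Tris-HCl pH 8.0, 10% glycerol, 1% SDS), boiled, BCA-normalized and run on SDS-PAGE. Blots probed with anti-ERα, AR, AhR or VDR and β-actin or lamin B. Chemiluminescence quantified as target/loading-protein ratio; means ± S.E., n=3.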

[2] = target: T1, Estrogen receptor (Homo sapiens); test: Downregulation of ERalpha expression in human MCF7 cells at 1 uM after 6 hrs by Western blot method relative to lamin B; summary of the method: as §1
[3] = target: T2, Vitamin D3 receptor (Homo sapiens) (UniProt P11473); test: Downregulation of VDR expression in human MCF7 cells at 1 uM after 6 hrs by Western blot method relative to lamin B; summary of the method: as §1
T2 sequence (whole entry): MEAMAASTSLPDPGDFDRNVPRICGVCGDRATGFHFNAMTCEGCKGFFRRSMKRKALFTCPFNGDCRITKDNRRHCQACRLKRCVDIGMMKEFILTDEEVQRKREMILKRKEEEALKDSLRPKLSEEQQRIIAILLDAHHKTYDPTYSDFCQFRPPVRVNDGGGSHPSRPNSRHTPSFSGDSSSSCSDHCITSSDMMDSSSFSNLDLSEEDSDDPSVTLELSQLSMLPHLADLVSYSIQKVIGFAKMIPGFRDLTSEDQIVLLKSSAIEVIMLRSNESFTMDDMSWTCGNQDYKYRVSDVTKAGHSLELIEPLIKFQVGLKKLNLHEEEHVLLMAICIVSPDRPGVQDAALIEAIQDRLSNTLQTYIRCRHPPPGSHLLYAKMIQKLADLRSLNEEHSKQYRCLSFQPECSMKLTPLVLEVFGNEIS

[4] = target: T3, Androgen receptor (Homo sapiens) (UniProt P10275); test: Downregulation of androgen receptor expression in human MCF7 cells at 10 uM after 6 hrs by Western blot method relative to lamin B; summary of the method: as §1
T3 sequence (whole entry): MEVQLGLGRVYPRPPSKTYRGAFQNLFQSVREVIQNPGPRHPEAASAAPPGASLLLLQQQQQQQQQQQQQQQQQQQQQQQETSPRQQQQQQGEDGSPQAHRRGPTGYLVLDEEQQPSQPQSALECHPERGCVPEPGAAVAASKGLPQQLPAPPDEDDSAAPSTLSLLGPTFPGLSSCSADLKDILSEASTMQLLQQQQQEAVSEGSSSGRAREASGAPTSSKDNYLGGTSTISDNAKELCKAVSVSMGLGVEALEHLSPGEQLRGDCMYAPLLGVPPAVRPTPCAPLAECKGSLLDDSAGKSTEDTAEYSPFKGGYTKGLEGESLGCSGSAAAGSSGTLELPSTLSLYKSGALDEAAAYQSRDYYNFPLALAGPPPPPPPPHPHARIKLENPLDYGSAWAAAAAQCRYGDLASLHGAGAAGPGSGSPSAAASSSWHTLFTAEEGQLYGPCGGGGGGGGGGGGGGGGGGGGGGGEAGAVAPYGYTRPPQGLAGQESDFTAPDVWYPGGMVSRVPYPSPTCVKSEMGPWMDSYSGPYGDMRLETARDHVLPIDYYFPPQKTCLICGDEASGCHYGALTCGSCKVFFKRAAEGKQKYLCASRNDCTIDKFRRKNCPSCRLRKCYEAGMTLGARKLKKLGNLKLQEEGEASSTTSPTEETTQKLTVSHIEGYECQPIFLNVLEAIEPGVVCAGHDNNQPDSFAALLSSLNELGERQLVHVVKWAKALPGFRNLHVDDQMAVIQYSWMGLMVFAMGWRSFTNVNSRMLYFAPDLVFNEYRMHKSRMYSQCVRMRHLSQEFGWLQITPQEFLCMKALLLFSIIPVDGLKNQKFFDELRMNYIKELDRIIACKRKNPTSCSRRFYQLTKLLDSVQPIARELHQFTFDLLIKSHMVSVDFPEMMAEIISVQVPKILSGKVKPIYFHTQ

[5] = target: T1, Estrogen receptor (Homo sapiens); test: Downregulation of ERalpha expression in human MCF7 cells at 10 uM after 6 hrs in presence of proteasome inhibitor MG132 by Western blot method relative to lamin B; summary of the method: as §1
[6] = target: T3, Androgen receptor (Homo sapiens); test: Downregulation of androgen receptor expression in human MCF7 cells at 1 uM after 6 hrs in presence of proteasome inhibitor MG132 by Western blot method relative to lamin B; summary of the method: as §1

Activity [1]: 76%
Activity [2]: 58 to 76%
Activity [3]: 100%
Activity [4]: 98%
Activity [5]: 105%
Activity [6]: 96%
SMILES: CCCCCCCCCCNCCOc1ccc(C(CCC)(CCC)c2ccc(O)c(C)c2)cc1C
